Experimental findings from ChEMBL document CHEMBL4765368, “Structure guided design and synthesis of furyl thiazolidinedione derivatives as inhibitors of GLUT 1 and GLUT 4, and evaluation of their anti-leukemic potential” (Eur J Med Chem, 2020) are described below.

Activity calls are given as the source filed them. No cut-off for these calls is given here.

The first test deals with Histone deacetylase 4 (Homo sapiens) (UniProt P56524). In words: Inhibition of recombinant human N-terminal GST-tagged HDAC4 (627 to end residues) expressed in baculovirus infected Sf9 insect cells assessed as residual activity at 50 uM using Boc-Lys(trifluoroacetyl)-AMC as substrate preincubated for 60 mins followed by substrate addition and measured after 60 mins by fluorescence assay relative to control. The conditions noted are these: time 120.0 min.
Histone deacetylase 4 (Homo sapiens), sequence (P56524 whole entry): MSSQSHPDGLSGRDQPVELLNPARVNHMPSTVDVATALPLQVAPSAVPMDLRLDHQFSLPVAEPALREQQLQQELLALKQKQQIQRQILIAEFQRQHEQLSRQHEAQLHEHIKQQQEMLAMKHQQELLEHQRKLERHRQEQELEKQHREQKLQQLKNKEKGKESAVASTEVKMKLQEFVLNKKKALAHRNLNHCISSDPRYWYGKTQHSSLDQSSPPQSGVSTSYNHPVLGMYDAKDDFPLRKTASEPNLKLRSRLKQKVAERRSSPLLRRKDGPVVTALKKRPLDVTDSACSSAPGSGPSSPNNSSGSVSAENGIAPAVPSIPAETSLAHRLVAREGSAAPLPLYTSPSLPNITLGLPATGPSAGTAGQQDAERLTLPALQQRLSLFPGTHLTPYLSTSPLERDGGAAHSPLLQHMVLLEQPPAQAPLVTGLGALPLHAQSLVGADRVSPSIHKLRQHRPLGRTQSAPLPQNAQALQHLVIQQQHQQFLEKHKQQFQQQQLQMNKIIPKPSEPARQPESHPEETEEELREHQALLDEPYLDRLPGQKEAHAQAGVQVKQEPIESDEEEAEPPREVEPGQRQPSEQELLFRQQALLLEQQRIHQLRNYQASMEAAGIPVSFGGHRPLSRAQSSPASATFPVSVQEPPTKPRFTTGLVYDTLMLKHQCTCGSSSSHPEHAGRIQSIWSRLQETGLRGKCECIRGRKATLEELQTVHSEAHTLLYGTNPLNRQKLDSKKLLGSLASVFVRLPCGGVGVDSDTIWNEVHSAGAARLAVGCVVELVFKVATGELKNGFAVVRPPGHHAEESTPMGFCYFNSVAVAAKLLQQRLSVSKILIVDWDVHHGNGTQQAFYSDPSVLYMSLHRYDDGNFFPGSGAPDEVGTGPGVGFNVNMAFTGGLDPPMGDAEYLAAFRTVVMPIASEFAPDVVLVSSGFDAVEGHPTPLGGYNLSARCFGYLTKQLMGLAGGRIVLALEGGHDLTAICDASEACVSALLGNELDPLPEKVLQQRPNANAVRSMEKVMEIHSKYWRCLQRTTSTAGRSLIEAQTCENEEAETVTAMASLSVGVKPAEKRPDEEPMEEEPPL
Regarding `O=C(CN1C(=O)S/C(=C/c2ccco2)C1=O)Nc1ccccn1`, the Activity is over 50%.

As to `O=C(CN1C(=O)S/C(=C/c2ccco2)C1=O)Nc1ccc(Br)cc1F`, the Activity is over 50%.

Consider `Cc1cc(NC(=O)CN2C(=O)S/C(=C/c3ccco3)C2=O)no1`, for which the Activity is over 50%.

In the case of `O=C(CN1C(=O)S/C(=C/c2ccco2)C1=O)Nc1cc(C(F)(F)F)ccc1Cl`, the Activity was over 50%.

Turning to `Cc1c(NC(=O)CN2C(=O)S/C(=C/c3ccco3)C2=O)c(=O)n(-c2ccccc2)n1C`, the Activity is over 50%.

As for `O=C(CN1C(=O)S/C(=C/c2ccco2)C1=O)Nc1ccc(Br)cc1`, the Activity was over 50%.

For the molecule `O=C(CN1C(=O)S/C(=C/c2ccco2)C1=O)Nc1ccccc1`, the Activity was over 50%.

On to `O=C(CN1C(=O)S/C(=C/c2ccco2)C1=O)Nc1cccc(F)c1`, for which the Activity is over 50%.

On to `O=C(CN1C(=O)S/C(=C/c2ccco2)C1=O)Nc1ccc(Br)c(Br)c1`, for which the Activity is over 50%.

Turning to `O=C(CN1C(=O)S/C(=C/c2ccco2)C1=O)Nc1cccc(C(F)(F)F)c1`, the Activity is over 50%.

For the molecule `Cc1ccc(NC(=O)CN2C(=O)S/C(=C/c3ccco3)C2=O)cc1Cl`, the Activity was over 50%.

Consider `O=C(CN1C(=O)S/C(=C/c2ccco2)C1=O)Nc1c(F)cc(Br)cc1F`, for which the Activity is over 50%.

For `O=C(CN1C(=O)S/C(=C/c2ccco2)C1=O)Nc1ccc(F)cc1`, the Activity was over 50%.

As to `O=C(CN1C(=O)S/C(=C/c2ccco2)C1=O)Nc1ccccc1F`, the Activity is over 50%.

As to `COc1ccc(NC(=O)CN2C(=O)S/C(=C/c3ccco3)C2=O)cc1`, the Activity was over 50%.

As for `Cc1ccc(NC(=O)CN2C(=O)S/C(=C/c3ccco3)C2=O)cc1`, the Activity is over 50%.

Consider `O=C(CN1C(=O)S/C(=C/c2ccco2)C1=O)Nc1nccs1`, for which the Activity was over 50%.

Regarding `O=C(CN1C(=O)S/C(=C/c2ccco2)C1=O)Nc1ccc(F)cc1F`, the Activity was over 50%.

Take `O=C(CN1C(=O)S/C(=C/c2ccco2)C1=O)Nc1ccc(Cl)cc1C(F)(F)F`: the Activity was over 50%.

As for `O=C(CN1C(=O)S/C(=C/c2ccco2)C1=O)Nc1ccc(Oc2ccccc2)cc1`, the Activity is over 50%.

The target in another test is T1, Solute carrier family 2, facilitated glucose transporter member 5 (Homo sapiens) (UniProt P22732).
T1 sequence (whole entry): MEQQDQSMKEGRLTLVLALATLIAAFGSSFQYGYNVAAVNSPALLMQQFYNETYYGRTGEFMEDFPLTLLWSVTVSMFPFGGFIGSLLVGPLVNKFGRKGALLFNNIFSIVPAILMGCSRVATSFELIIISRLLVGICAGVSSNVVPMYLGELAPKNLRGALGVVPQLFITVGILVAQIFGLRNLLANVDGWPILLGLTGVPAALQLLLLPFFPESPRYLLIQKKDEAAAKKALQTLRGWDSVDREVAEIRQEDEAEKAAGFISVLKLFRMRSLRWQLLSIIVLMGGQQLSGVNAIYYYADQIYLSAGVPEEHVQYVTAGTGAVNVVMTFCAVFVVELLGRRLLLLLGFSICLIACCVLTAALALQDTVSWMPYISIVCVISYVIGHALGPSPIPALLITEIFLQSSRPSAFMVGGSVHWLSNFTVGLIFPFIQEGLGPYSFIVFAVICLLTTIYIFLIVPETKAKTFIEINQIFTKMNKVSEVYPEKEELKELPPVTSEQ
In words: Inhibition of transport activity of human GLUT5 expressed in hexose transporter deficient VW4000 yeast cells assessed as reduction in transporter-mediated [14C]-fructose uptake into cells at 100 uM measured after 10 mins by scintillation counting method.
Settings: not given
The test is classed as cell-based. In outline:
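The hxt0 yeast strain expressing one human GLUT was grown at 30 °C and resuspended in PBS pH 7.4 at OD600 ~10. Uptake was started with 14C-glucose at 5 mM final (GLUT1, GLUT4) or 14C-fructose at 10 mM final (GLUT5). It was quenched after 10 min with ice-cold 0.1 M KPi/0.1 M LiCl pH 5.5, filtered and counted by scintillation. Compound at 100 μM with 1% DMSO; DMSO control and phloretin 200 μM (GLUT1/4) or MSNBA 100 μM (GLUT5) as references. Triplicates.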
Take `O=C(CN1C(=O)S/C(=C/c2ccco2)C1=O)Nc1ccccn1`: the inhibition entry was “inactive”.

Regarding `O=C(CN1C(=O)S/C(=C/c2ccco2)C1=O)Nc1ccc(Br)cc1F`, the inhibition entry was “inactive”.

Take `Cc1cc(NC(=O)CN2C(=O)S/C(=C/c3ccco3)C2=O)no1`: the inhibition entry was “inactive”.

With `O=C(CN1C(=O)S/C(=C/c2ccco2)C1=O)Nc1cc(C(F)(F)F)ccc1Cl`, the inhibition entry is “inactive”.

With `Cc1c(NC(=O)CN2C(=O)S/C(=C/c3ccco3)C2=O)c(=O)n(-c2ccccc2)n1C`, the inhibition result was “inactive”.

On to `O=C(CN1C(=O)S/C(=C/c2ccco2)C1=O)Nc1ccc(Br)cc1`, for which the inhibition entry is “inactive”.

Turning to `O=C(CN1C(=O)S/C(=C/c2ccco2)C1=O)Nc1ccccc1`, the inhibition result is “inactive”.

In the case of `O=C(CN1C(=O)S/C(=C/c2ccco2)C1=O)Nc1cccc(F)c1`, the inhibition entry is “inactive”.

As for `O=C(CN1C(=O)S/C(=C/c2ccco2)C1=O)Nc1cccc(C(F)(F)F)c1`, the inhibition result was “inactive”.

On to `Cc1ccc(NC(=O)CN2C(=O)S/C(=C/c3ccco3)C2=O)cc1Cl`, for which the inhibition entry is “inactive”.

For the molecule `O=C(CN1C(=O)S/C(=C/c2ccco2)C1=O)Nc1c(F)cc(Br)cc1F`, the inhibition result is “inactive”.

As to `O=C(CN1C(=O)S/C(=C/c2ccco2)C1=O)Nc1ccc(F)cc1`, the inhibition result was “inactive”.

For `O=C(CN1C(=O)S/C(=C/c2ccco2)C1=O)Nc1ccccc1F`, the inhibition result was “inactive”.

`COc1ccc(NC(=O)CN2C(=O)S/C(=C/c3ccco3)C2=O)cc1`: the inhibition result is “inactive”.

As for `Cc1ccc(NC(=O)CN2C(=O)S/C(=C/c3ccco3)C2=O)cc1`, the inhibition result was “inactive”.

Consider `O=C(CN1C(=O)S/C(=C/c2ccco2)C1=O)Nc1nccs1`, for which the inhibition entry was “inactive”.

As to `O=C(CN1C(=O)S/C(=C/c2ccco2)C1=O)Nc1ccc(F)cc1F`, the inhibition result is “inactive”.

Turning to `O=C(CN1C(=O)S/C(=C/c2ccco2)C1=O)Nc1ccc(Cl)cc1C(F)(F)F`, the inhibition entry was “inactive”.

Take `O=C(CN1C(=O)S/C(=C/c2ccco2)C1=O)Nc1ccc(Oc2ccccc2)cc1`: the inhibition result was “inactive”.

The next test concerns CCRF-CEM. Description: Cytotoxicity against human CCRF-CEM cells assessed as reduction in cell viability measured after 48 hrs by Hoechst 33342/propidium iodide staining based imaging analysis. The test is classed as functional.
Settings: not given
In short, it runs like this:
(§1)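 Cells were seeded at 10,000 per well (HS-27 at 3,000) in 10% FBS RPMI (leukemic lines) or DMEM (MDA-MB-231, HS-27). Compound in DMSO (1% v/v final) at 0.5–100 µM for 48 h. Hoechst 33342 and PI were added 2 h before automated imaging; dead cells were co-stained. Quadruplicates. CC50 was taken by linear interpolation between the two concentrations nearest 50% death.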
For `Cc1cc(NC(=O)CN2C(=O)S/C(=C/c3ccco3)C2=O)no1`, the CC50 – broadly, the concentration at which the toxic effect on the cells reaches its halfway point – was over 100 µM.

For the molecule `O=C(CN1C(=O)S/C(=C/c2ccco2)C1=O)Nc1ccc(Br)cc1`, the CC50 was 81 µM.

On to `Cc1ccc(NC(=O)CN2C(=O)S/C(=C/c3ccco3)C2=O)cc1`, for which the CC50 is 102 µM.

Consider `O=C(CN1C(=O)S/C(=C/c2ccco2)C1=O)Nc1ccc(Cl)cc1C(F)(F)F`, for which the CC50 was 79.9 µM.

For the next test, the target named is T2, Histone deacetylase 8 (Homo sapiens) (UniProt Q9BY41).
T2 sequence (whole entry): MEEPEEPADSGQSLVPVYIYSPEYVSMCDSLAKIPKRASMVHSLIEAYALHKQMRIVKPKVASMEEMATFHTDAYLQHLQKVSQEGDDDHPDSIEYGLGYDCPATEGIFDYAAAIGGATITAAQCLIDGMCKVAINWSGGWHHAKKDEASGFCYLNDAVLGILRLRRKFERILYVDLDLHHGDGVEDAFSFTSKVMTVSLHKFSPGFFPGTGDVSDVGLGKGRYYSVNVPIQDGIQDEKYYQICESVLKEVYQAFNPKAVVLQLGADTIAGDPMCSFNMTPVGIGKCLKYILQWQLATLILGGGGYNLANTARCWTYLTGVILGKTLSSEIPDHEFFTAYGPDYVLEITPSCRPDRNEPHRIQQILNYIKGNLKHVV
In words: Inhibition of recombinant human His6/SUMO-tagged HDAC8 expressed in Escherichia coli (BL21) DE3 pLysS assessed as residual activity at 50 uM using Boc-Lys(trifluoroacetyl)-AMC as substrate preincubated for 60 mins followed by substrate addition and measured after 60 mins by fluorescence assay relative to control. Conditions: time 120.0 min. In outline:
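20 μM Boc-Lys(trifluoroacetyl)-AMC was then added for 60 min at 30 °C, the reaction stopped with 1.7 μM SATFMK and developed with 0.4 mg/ml trypsin, and AMC fluorescence read at Ex 350/Em 450 nm. Triplicates; percent relative activity.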
For the molecule `O=C(CN1C(=O)S/C(=C/c2ccco2)C1=O)Nc1ccccn1`, the Activity is over 50%.

For `O=C(CN1C(=O)S/C(=C/c2ccco2)C1=O)Nc1ccc(Br)cc1F`, the Activity is over 50%.

Consider `Cc1cc(NC(=O)CN2C(=O)S/C(=C/c3ccco3)C2=O)no1`, for which the Activity is over 50%.

On to `O=C(CN1C(=O)S/C(=C/c2ccco2)C1=O)Nc1cc(C(F)(F)F)ccc1Cl`, for which the Activity is over 50%.

As to `Cc1c(NC(=O)CN2C(=O)S/C(=C/c3ccco3)C2=O)c(=O)n(-c2ccccc2)n1C`, the Activity was over 50%.

For `O=C(CN1C(=O)S/C(=C/c2ccco2)C1=O)Nc1ccc(Br)cc1`, the Activity is over 50%.

Turning to `O=C(CN1C(=O)S/C(=C/c2ccco2)C1=O)Nc1ccccc1`, the Activity is over 50%.

`O=C(CN1C(=O)S/C(=C/c2ccco2)C1=O)Nc1cccc(F)c1`: the Activity is over 50%.

On to `O=C(CN1C(=O)S/C(=C/c2ccco2)C1=O)Nc1ccc(Br)c(Br)c1`, for which the Activity was over 50%.

With `O=C(CN1C(=O)S/C(=C/c2ccco2)C1=O)Nc1cccc(C(F)(F)F)c1`, the Activity is over 50%.

Consider `Cc1ccc(NC(=O)CN2C(=O)S/C(=C/c3ccco3)C2=O)cc1Cl`, for which the Activity was over 50%.

On to `O=C(CN1C(=O)S/C(=C/c2ccco2)C1=O)Nc1c(F)cc(Br)cc1F`, for which the Activity is over 50%.

For the molecule `O=C(CN1C(=O)S/C(=C/c2ccco2)C1=O)Nc1ccc(F)cc1`, the Activity is over 50%.

As to `O=C(CN1C(=O)S/C(=C/c2ccco2)C1=O)Nc1ccccc1F`, the Activity is over 50%.

Take `COc1ccc(NC(=O)CN2C(=O)S/C(=C/c3ccco3)C2=O)cc1`: the Activity was over 50%.

For the molecule `Cc1ccc(NC(=O)CN2C(=O)S/C(=C/c3ccco3)C2=O)cc1`, the Activity was over 50%.

As to `O=C(CN1C(=O)S/C(=C/c2ccco2)C1=O)Nc1nccs1`, the Activity was over 50%.

Regarding `O=C(CN1C(=O)S/C(=C/c2ccco2)C1=O)Nc1ccc(F)cc1F`, the Activity is over 50%.

Regarding `O=C(CN1C(=O)S/C(=C/c2ccco2)C1=O)Nc1ccc(Cl)cc1C(F)(F)F`, the Activity is over 50%.

On to `O=C(CN1C(=O)S/C(=C/c2ccco2)C1=O)Nc1ccc(Oc2ccccc2)cc1`, for which the Activity was over 50%.

For another test, the system named is K562. In words: Cytotoxicity against human K562 cells assessed as reduction in cell viability measured after 48 hrs by Hoechst 33342/propidium iodide staining based imaging analysis. It is filed as functional.
Settings: not given
In short, it runs like this: as §1
With `Cc1cc(NC(=O)CN2C(=O)S/C(=C/c3ccco3)C2=O)no1`, the CC50 was determined as 98.6 µM.

For `O=C(CN1C(=O)S/C(=C/c2ccco2)C1=O)Nc1ccc(Br)cc1`, the CC50 is 94 µM.

For the molecule `Cc1ccc(NC(=O)CN2C(=O)S/C(=C/c3ccco3)C2=O)cc1`, the CC50 is over 100 µM.

With `O=C(CN1C(=O)S/C(=C/c2ccco2)C1=O)Nc1ccc(Cl)cc1C(F)(F)F`, the half-maximal cytotoxic concentration (CC50) was over 100 µM.

The test system of the next test is KCL-22. In words: Cytotoxicity against human KCL-22 cells assessed as reduction in cell viability measured after 48 hrs by Hoechst 33342/propidium iodide staining based imaging analysis. The test is classed as functional.
Settings: not given
In outline:
as §1
`Cc1cc(NC(=O)CN2C(=O)S/C(=C/c3ccco3)C2=O)no1`: the CC50 was over 100 µM.

Take `O=C(CN1C(=O)S/C(=C/c2ccco2)C1=O)Nc1ccc(Br)cc1`: the CC50 was 98.2 µM.

On to `Cc1ccc(NC(=O)CN2C(=O)S/C(=C/c3ccco3)C2=O)cc1`, for which the cytotoxic concentration (CC50) was over 100 µM.

As for `O=C(CN1C(=O)S/C(=C/c2ccco2)C1=O)Nc1ccc(Cl)cc1C(F)(F)F`, the CC50 is over 100 µM.
